# According to PMC6038876 (Drug Design, Development and Therapy, 2018):
# Experiments:
# P-glycoprotein (Pgp) = conditions: cited from earlier work
# [1] = Kinetic solubility study of SNMSDs and EDR in SIF pH 6.8; type: physicochemical
# [2] = pH 8–10; cited from earlier work
# [3] = Solubility of EDR, PM and NEF in simulated body fluids and water
# [4] = In vitro dissolution study; type: physicochemical
# How it was run: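 USP type II (paddle) apparatus at 37°C and 50 rpm, with 900 mL of SGF (pH 1.2) or SIF (pH 6.8). Samples were taken at 5, 15, 30, 45, 60, 90 and 120 min, with media replaced, then passed through a 0.45 µm filter and diluted with mobile phase as needed. They were quantified by HPLC-UV at 240 nm (water:methanol:acetic acid 100:100:1, 1 mL/min). Release data were fitted to zero-order, first-order, Higuchi, Hixson–Crowell and Korsmeyer–Peppas models. f1 and f2 were calculated comparing the unformulated and formulated drug profiles.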
# [5] = cited from earlier work
# UGT enzymes = conditions: cited from earlier work
# [6] = tested on: glucuronidation of EDR in rat liver microsomes; assay: Microsomal incubation assay of EDR glucuronidation; type: in vitro ADME; conditions: SOL 1%
# [7] = Miscibility study: solubility of EDR in polymeric carrier solutions; conditions: 10% (w/v) polymer in water
# [8] = dissolution profiles in SGF vs SIF
compound,measurement,setting,value
"CC1=NN(c2ccccc2)C(=O)C1 [EDR, 3-methyl-1-phenyl-2-pyrazolin-5-one]",substrate of P-glycoprotein (Pgp),P-glycoprotein (Pgp),substrate
same,solubility,[1],2290 ± 320 µg/mL
same,degradation at alkaline conditions,[2],dramatic degradation
same,solubility in SGF (pH 1.2) compared to solubility in water,[3]; SGF pH 1.2,4.46 fold
same,solubility in SIF compared to solubility in water,[3]; SIF pH 6.8 and 7.4,insignificant difference
same,release kinetic model followed,[4]; SGF,Hixson–Crowell
same,release kinetics: First order,[4]; SGF,0.834
same,release kinetics: Higuchi matrix,[4]; SGF,0.8501
same,release kinetics: Hixson–Crowell,[4]; SGF,0.9216
same,release kinetics: Korsmeyer–Peppas,[4]; SGF,0.8636
same,release kinetics: Zero order,[4]; SGF,0.6077
same,release / dissolution in SGF,"[4]; SGF (pH 1.2), within 15 min",100%
same,release kinetic model followed,[4]; SIF,Korsmeyer–Peppas
same,release kinetics: First order,[4]; SIF,0.9609
same,release kinetics: Higuchi matrix,[4]; SIF,0.97
same,release kinetics: Hixson–Crowell,[4]; SIF,0.9718
same,release kinetics: Korsmeyer–Peppas,[4]; SIF,0.9895
same,release kinetics: Zero order,[4]; SIF,0.7947
same,release mechanism,[4]; SIF,anomalous transport (non-Fickian)
same,release in SIF,"[4]; SIF (pH 6.8), in 120 min",85%
same,f1 value (dissimilarity factor),[4]; [8],26
same,f2 value (similarity factor),[4]; [8],14
same,dissolution,[4]; within 15 min in the 900 mL of dissolution media,100%
same,solubility in SGF,[5],8260 ± 1420 µg/mL
same,substrate of UGT enzymes,UGT enzymes,substrate
CC1(C)C2CCC1(C)C(O)C2 (stereo not drawn) [borneol],inhibitory effect on glucuronidation of EDR,[6],37.56%
hydroxypropyl-β-cyclodextrin [HP-β-CD],improvement in the aqueous solubility of EDR,[7],3.49 fold
